Data reported in ChEMBL document CHEMBL1132449, “Pyrroloquinoxaline derivatives as high-affinity and selective 5-HT(3) receptor agonists: synthesis, further structure-activity relationships, and biological studies” (J Med Chem, 1999).

Assays:
[1] = biological target: T1, 5-hydroxytryptamine receptor 1A (Rattus norvegicus, UniProt P19327); experiment: The compound was tested for the binding affinity against 5-hydroxytryptamine 1A receptor using [3H]8-OH-DPAT as radioligand.
T1 sequence (P19327 whole entry): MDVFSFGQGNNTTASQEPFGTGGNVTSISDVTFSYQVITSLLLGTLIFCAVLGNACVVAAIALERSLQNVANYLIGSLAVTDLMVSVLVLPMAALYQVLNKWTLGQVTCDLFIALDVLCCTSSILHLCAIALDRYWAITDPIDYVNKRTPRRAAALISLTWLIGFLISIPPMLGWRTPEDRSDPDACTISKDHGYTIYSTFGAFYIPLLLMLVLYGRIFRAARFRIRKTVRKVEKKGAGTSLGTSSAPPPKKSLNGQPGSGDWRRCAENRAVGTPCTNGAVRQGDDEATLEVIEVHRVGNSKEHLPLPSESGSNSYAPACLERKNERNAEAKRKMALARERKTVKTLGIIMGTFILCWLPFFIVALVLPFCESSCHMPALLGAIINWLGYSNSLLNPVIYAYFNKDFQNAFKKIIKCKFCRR

[2] = biological target: T2, 5-hydroxytryptamine receptor 1B (Rattus norvegicus, UniProt P28564); experiment: The compound was tested for the binding affinity against 5-hydroxytryptamine 1B receptor using [3H]5-HT as radioligand
[3] = biological target: T3, 5-hydroxytryptamine receptor 2A (Rattus norvegicus, UniProt P14842); experiment: The compound was tested for the binding affinity against 5-hydroxytryptamine 2A receptor using [3H]ketanserin as radioligand
[4] = biological target: T4, 5-hydroxytryptamine receptor 2C (Rattus norvegicus, UniProt P08909); experiment: The compound was tested for the binding affinity against 5-hydroxytryptamine 2C receptor using [3H]mesulergine as radioligand
T4 sequence (P08909 whole entry): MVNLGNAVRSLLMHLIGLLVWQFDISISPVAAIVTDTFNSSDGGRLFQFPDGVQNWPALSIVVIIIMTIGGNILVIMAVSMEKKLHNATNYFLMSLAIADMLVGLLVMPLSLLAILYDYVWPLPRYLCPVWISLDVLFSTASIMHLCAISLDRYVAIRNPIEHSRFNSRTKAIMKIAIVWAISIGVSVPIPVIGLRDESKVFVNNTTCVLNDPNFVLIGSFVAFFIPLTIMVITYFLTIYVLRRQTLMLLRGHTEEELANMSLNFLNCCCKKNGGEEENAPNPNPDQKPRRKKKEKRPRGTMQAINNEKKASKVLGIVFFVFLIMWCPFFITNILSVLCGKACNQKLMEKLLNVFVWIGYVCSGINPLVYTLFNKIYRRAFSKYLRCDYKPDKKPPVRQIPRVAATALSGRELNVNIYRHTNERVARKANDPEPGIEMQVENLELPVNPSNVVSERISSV

[5] = biological target: T5, Serotonin 3 (5-HT3) receptor (Rattus norvegicus, UniProt P35563+Q9JJ16); experiment: The compound was tested for binding affinity against 5-hydroxytryptamine 3 receptor from NG108-15 cells (using [3H]zacopride as radioligand); type: cell-based
T5 sequence (P35563 whole entry): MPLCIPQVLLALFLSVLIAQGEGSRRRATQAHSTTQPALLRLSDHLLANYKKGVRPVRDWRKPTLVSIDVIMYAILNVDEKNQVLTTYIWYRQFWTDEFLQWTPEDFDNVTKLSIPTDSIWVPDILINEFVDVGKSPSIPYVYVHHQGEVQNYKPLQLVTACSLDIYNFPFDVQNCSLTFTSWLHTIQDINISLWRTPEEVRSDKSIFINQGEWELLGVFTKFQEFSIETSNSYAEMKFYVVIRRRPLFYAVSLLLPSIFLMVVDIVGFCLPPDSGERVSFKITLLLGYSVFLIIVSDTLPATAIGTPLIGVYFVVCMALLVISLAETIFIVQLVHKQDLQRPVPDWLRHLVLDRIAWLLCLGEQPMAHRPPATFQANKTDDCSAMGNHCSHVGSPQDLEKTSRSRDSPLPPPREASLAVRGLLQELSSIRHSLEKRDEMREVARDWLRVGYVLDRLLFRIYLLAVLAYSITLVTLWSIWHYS
T5 sequence (Q9JJ16 whole entry): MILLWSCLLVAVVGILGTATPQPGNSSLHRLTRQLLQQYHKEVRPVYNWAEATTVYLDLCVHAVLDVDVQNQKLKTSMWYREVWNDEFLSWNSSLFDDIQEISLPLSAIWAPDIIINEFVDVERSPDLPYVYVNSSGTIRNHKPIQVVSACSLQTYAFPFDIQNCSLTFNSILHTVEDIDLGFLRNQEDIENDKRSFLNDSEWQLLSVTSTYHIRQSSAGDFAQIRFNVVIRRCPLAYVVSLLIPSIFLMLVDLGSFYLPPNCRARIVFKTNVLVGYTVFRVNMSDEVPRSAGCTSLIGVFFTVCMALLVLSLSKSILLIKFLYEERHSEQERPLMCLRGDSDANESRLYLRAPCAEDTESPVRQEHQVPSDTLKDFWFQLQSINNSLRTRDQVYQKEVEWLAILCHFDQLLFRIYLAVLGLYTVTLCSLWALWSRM
In short: (§1)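 NG108-15 cells were grown in DMEM with 10% inactivated FCS plus HAT at 37 °C, 10% CO2, harvested by shaking and pelleted. About 420 000 cells/sample in 50 mM Tris HCl pH 7.5 with 25 mM NaCl were incubated with 0.4 nM (final) [3H]zacopride for 60 min at 25 °C, then filtered and counted. IC50 is mean ± SEM of three determinations.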

[6] = biological target: T5, Serotonin 3 (5-HT3) receptor; experiment: The compound was tested for the binding affinity against 5-hydroxytryptamine 3 receptor using [3H]zacopride as radioligand; type: protein-complex assay
[7] = biological target: T6, 5-hydroxytryptamine receptor 4 (Cavia porcellus, UniProt O70528); experiment: The compound was tested for the binding affinity against 5-hydroxytryptamine 4 receptor using [3H]GR-113808 as radioligand
In short: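 Male guinea pig striatal membranes, washed and preincubated at 37 °C, were incubated with 0.1 nM (final) [3H]GR113808 for 30 min at 37 °C.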

[8] = The compound was tested for brain to plasma partition in rat; type: ADME, organism-based; settings: brain and plasma, read-out: AUC ratio
In short: (§2)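 Male CD-COBS rats (175-200 g) received hydrochloride salts in saline i.v. at 5 mg/kg and were killed 60, 120 and 180 min after dosing. Plasma and brain levels were measured by HPLC-UV (254 nm) after liquid-liquid or solid-phase extraction with an internal standard. The ratio is brain-to-plasma AUC_t, 2-3 rats per point.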

[9] = biological target: Serotonin 3 (5-HT3) receptor; experiment: Effective concentration against 5-Hydroxytryptamine 3 receptor by measuring [14C]guanidinium uptake on NG108-15 cells.; type: functional, cell-based
NG108-15 [10] = experiment: The compound was tested for efficacy against 5-Hydroxytryptamine 3 receptor by measuring [14C]guanidinium uptake on NG108-15 cells; PA=Partial agonist; type: functional, cell-based; settings: filed as partial agonist
In short: (§3)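 NG108-15 cells, grown 2 days, were washed in HEPES saline pH 7.4. They were exposed 10 min at 37 °C to buffer (135 mM NaCl, 10 mM guanidinium) with […] [14C]guanidinium, 1 mM 5-HT, […] and/or 8 drug concentrations. Cells were washed in ice-cold choline buffer, dissolved in NaOH and counted by scintillation. Assays run in triplicate.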

[11] = biological target: T5, Serotonin 3 (5-HT3) receptor; experiment: Binding affinity against 5-hydroxytryptamine 3 (5-HT3) receptor from rat cortical homogenate using [3H]zacopride as radioligand
In short: (§4)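 Male rat cortices, stored at -80 °C, were homogenized in ice-cold 25 mM Tris HCl pH 7.4 and spun at 50000g. Membranes were preincubated 10 min at 37 °C, washed, and resuspended with 10 µM pargyline (10 mg tissue/sample). They were incubated with 0.4 nM (final) [3H]zacopride for 30 min at 25 °C, filtered through PEI-treated GF/B and counted. IC50 came from dose-inhibition curves, mean ± SEM of three determinations.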

NG108-15 [12] = experiment: The compound was tested for efficacy against 5-Hydroxytryptamine 3 receptor by measuring [14C]guanidinium uptake on NG108-15 cells; A= agonist; type: functional, cell-based; settings: filed as agonist; in short: as §3
[13] = biological target: T5, Serotonin 3 (5-HT3) receptor; experiment: The compound was tested for binding affinity against 5-hydroxytryptamine 3 receptor from rat cortical homogenate using [3H]zacopride as radioligand; not active; in short: as §4
[14] = biological target: T2, 5-hydroxytryptamine receptor 1B; experiment: The compound was tested for the binding affinity against 5-hydroxytryptamine 1B receptor using [3H]5-HT as radioligand.
[15] = biological target: T3, 5-hydroxytryptamine receptor 2A; experiment: The compound was tested for the binding affinity against 5-hydroxytryptamine 2A receptor using [3H]ketanserin as radioligand.
[16] = biological target: T4, 5-hydroxytryptamine receptor 2C; experiment: The compound was tested for the binding affinity against 5-hydroxytryptamine 2C receptor using [3H]Mesulergine as radioligand.
[17] = biological target: T5, Serotonin 3 (5-HT3) receptor; experiment: The compound was tested for binding affinity against 5-hydroxytryptamine 3 receptor from NG108-15 cells using [3H]zacopride as radioligand; type: cell-based; in short: as §1
[18] = biological target: T5, Serotonin 3 (5-HT3) receptor; experiment: The compound was tested for the binding affinity against 5-hydroxytryptamine 3 receptor using [3H]zacopride as radioligand.; type: protein-complex assay
[19] = biological target: T6, 5-hydroxytryptamine receptor 4; experiment: The compound was tested for the binding affinity against 5-hydroxytryptamine 4 receptor using [3H]GR-113808 as radioligand.
[20] = The compound was tested for brain to plasma partition in rat.; type: ADME, organism-based; settings: brain and plasma, read-out: AUC ratio; in short: as §2
NG108-15 [21] = experiment: The compound was tested for efficacy against 5-Hydroxytryptamine 3 receptor by measuring [14C]guanidinium uptake on NG108-15 cells.; A = Agonist; type: functional, cell-based; settings: filed as agonist; in short: as §3
NG108-15 [22] = experiment: The compound was tested for efficacy against 5-Hydroxytryptamine 3 receptor by measuring [14C]guanidinium uptake on NG108-15 cells.; PA=Partial agonist; type: functional, cell-based; settings: filed as partial agonist; in short: as §3

T3 sequence (P14842 whole entry): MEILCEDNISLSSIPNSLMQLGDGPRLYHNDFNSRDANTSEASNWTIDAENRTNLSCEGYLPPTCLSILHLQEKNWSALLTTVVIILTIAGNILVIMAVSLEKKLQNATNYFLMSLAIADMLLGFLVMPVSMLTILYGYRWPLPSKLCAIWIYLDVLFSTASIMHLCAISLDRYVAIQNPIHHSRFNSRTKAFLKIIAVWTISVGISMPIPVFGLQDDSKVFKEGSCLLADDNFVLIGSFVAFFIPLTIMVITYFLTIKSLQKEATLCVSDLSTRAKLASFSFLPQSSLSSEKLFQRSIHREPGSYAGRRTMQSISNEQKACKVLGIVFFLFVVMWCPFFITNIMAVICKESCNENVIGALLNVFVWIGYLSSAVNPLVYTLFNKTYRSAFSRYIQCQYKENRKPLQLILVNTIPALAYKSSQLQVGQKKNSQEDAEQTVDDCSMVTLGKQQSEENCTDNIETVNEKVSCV
T6 sequence (O70528 whole entry): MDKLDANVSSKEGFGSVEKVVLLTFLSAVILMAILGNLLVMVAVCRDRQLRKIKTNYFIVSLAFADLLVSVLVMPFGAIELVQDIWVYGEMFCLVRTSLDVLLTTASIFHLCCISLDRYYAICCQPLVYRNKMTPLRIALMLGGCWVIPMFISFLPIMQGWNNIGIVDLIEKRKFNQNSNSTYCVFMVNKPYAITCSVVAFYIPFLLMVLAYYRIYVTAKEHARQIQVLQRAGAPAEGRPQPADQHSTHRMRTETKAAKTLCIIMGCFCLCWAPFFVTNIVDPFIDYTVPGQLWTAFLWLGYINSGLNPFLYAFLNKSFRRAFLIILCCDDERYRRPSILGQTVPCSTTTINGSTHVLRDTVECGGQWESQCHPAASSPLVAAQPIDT
T2 sequence (P28564 whole entry): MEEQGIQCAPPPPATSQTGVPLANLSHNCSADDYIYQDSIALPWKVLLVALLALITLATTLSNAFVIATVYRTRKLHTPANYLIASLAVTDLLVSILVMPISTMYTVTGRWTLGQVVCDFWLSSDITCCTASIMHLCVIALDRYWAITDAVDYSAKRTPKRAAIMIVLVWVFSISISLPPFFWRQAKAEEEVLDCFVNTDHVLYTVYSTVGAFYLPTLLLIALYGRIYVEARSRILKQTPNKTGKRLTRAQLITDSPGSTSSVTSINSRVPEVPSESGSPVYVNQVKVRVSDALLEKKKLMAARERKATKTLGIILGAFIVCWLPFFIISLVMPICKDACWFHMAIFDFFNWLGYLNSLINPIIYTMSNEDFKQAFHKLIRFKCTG

| Structure (SMILES) | Ki [1] [nM] | EC50 [9] [nM] | IC50 [11] [nM] | Ki [14] [nM] | Ki [15] [nM] | Ki [16] [nM] | Ki [18] [nM] | Ki [19] [nM] | further results |
| --- | --- | --- | --- | --- | --- | --- | --- | --- | --- |
| CN1CCN(c2nc3ncccc3n3cccc23)CC1 | 25.1 | 1.7 |  |  |  |  |  |  | Ki [2]: 25.1 nM; Ki [3]: > 10000 nM; Ki [4]: 794 nM; IC50 [5]: 9.3 nM; Ki [6]: 2.51 nM; Ki [7]: > 10000 nM; Kp [8]: 4.9; Efficacy (NG108-15 [10]): Partial agonist |
| Cc1ccc2c(c1)nc(N1CCN(C)CC1)c1cccn12 |  | 14 | 18 |  |  |  |  |  | Efficacy (NG108-15 [12]): Agonist |
| c1ccc(N2CCN(c3nc4ncccc4n4cccc34)CC2)cc1 |  |  |  |  |  |  |  |  | IC50 [13]: Not Active |
| Cc1cccc2nc(N3CCN(C)CC3)c3cccn3c12 |  | 3.8 | 0.79 | 398 | 501 | > 10000 | 0.794 | > 10000 | IC50 [17]: 0.26 nM; Kp [20]: 9.5; Efficacy (NG108-15 [21]): Agonist |
| Cc1cccc2nc(N3CCNCC3)c3cccn3c12 | > 10000 | 9.5 | 1.13 | 251 | 1000 | 1000 | 1 | > 10000 | Efficacy (NG108-15 [22]): Partial agonist |
